Assay outcomes deposited in PubChem by several laboratories.
Hits are enriched below; roughly 5.1% of the tested compounds scored in any of these assays.
APP 5'UTR act: APP 5'UTR luciferase reporter activation | SH-SY5Y APP 5'UTR luciferase reporter, luminescence; zero percent = DMSO vehicle wells | AID 1276 | activation, % at 2 µM | hit rate 1% among 190,000;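 active = activation above a set limit, based on mean plus 3 SD of controls, cut at about 140% in these data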
STAT1 inh: inhibitors of IFN-gamma induced STAT1 signaling. hit rate 0.35% among 200,000. NIH 3T3 STAT1-luciferase reporter, luminescence. inhibition, % at 5.5 µM. AID 920;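 active = inhibition above a set limit, the mean inhibition across all tested compounds plus 3 SD, cut at about 34% in these data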
STAT1 activator: increases IFN-gamma driven STAT1 reporter signal | hit rate 2.6% among 200,000 | NIH 3T3 STAT1-luciferase reporter, luminescence; 100% = IFN-gamma alone, no compound | activation (% of control), % at 5.5 µM;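 active = activation above the screen-wide mean activation plus 3 SD, cut at about 130% in these data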
NF-kB neuron act: NF-kB expression increase, human neuronal cells | NF-kB reporter expression; stronger effect = higher value | fold change at 12.5 µM | hit rate 1.6% among 190,000; in the data active = fold change above about 3.3
STAT3 inh: inhibitors of IL-6 induced STAT3 signaling. U3A cells, IL-6 STAT3-luciferase reporter, luminescence; host cell line lacks STAT1. inhibition, % at 5.5 µM. hit rate 0.89% among 190,000. AID 862;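 active = inhibition above the mean inhibition across all screened compounds plus 3 SD, cut at about 44% in these data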
STAT3 act: activators of IL-6 induced STAT3 signaling; hit rate 0.91% among 190,000; U3A cells, IL-6 STAT3-luciferase reporter, luminescence; 100% = signal with IL-6 EC80 alone; activation (% of control), % at 5.6 µM;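 active = activation above the screen-wide mean of compound activation plus 3 SD, cut at about 130% in these data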
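Test system: Human STAT1-deficient U3A cells with stable STAT3-luciferase reporter | Also added: Interleukin-6, 33 ng/mL | Timing: Compound pre-incubation 1 h before IL-6, then 6 h stimulation at 37 °C | Technique: Luciferase reporter luminescence | Read-out: Percent of IL-6-only median luminescence | Benchmarks: IL-6-only wells as 100% reference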
Of the large screens only hits and unclear results are named; the others gave an inactive call.

CC(C)CC(C(=O)N1CCc2ccccc2C1)N1C(=O)c2ccccc2C1=O (stereo unspecified)	STAT3 act 134.2
CCOC(=O)c1cnc(SC)nc1Sc1ccccc1	none
Cc1cc(C)c(S(C)(=O)=O)c(NN)n1	none
N#Cc1c(NCCN)nc(NCc2ccccc2)c2c1CCN(Cc1ccccc1)C2	none (no result: NF-kB neuron act)
Cc1ccc(-c2noc(CSc3nc(N)cc(N)n3)n2)cc1	NF-kB neuron act 3.44
CSc1ccccc1C(=O)NCCSc1ccccc1	none
COc1ccc(/C=C2\SC(=O)N(CCNC(=O)Cn3cnnn3)C2=O)cc1	STAT1 activator 137.5, NF-kB neuron act 3.71
COc1ccc2c(CC(=O)Nc3ncc(C)s3)coc2c1	STAT1 activator 140.9
CC(C)OC(=O)CSc1nnc2c(n1)[nH]c1ccc(F)cc12	none
Nc1ccc(C(=O)OCC(=O)Nc2ccc([N+](=O)[O-])cc2C(F)(F)F)cc1	none
Cc1ccc(N=Nc2c(N)nn3c(N)c(C#N)c(C)nc23)cc1	STAT1 activator 129.1
CCOC(=O)CC(=O)CSc1ncnc2c1cnn2-c1ccccc1	STAT1 activator 143.0, NF-kB neuron act 3.79
Cc1ccc(Nc2nc(COC(=O)COc3ccc(C=O)cc3)cs2)cc1	STAT1 activator 131.2
Cc1ccc(C)c(NC(=S)Nc2cccnc2)c1	none
CCCNC(=O)N1CCN(Cc2ccco2)CC1	none
COc1ccc(-n2ncc3c(NCc4ccccn4)ncnc32)cc1	none
Cc1ccc(N(C(=O)c2csnn2)C(C(=O)NC(C)(C)C)c2cccnc2)cc1 (stereo unspecified)	none
COc1ccccc1OCCCC(=O)Nc1nccs1	STAT1 activator 134
Cc1ccc(C)c(NC(=S)c2ccccn2)c1	NF-kB neuron act 15
Cc1cccc(NC2SC(=O)N(c3ccccc3)C2=O)c1 (stereo unspecified)	NF-kB neuron act 3.53
CN1/C(=C\C(=O)COc2ccc3c(c2)OCO3)C(C)(C)c2ccccc21	none
CCCn1c(O)c(C=Nc2ccccc2)sc1=S	STAT1 activator 138
CCc1c(C)nc(N)n2c(SCC(=O)N3CCCC(C)C3)nnc12 (stereo unspecified)	none
CSc1ccc(CNc2ccccn2)cc1	STAT1 activator 129.0
COCCNC(=O)C1CC(=O)N(c2ccc(OC)cc2)C1c1ccc(OC)cc1 (stereo unspecified)	none
CCC(=O)Nc1cc(-c2cc3ccccc3oc2=O)ccc1OC	none
Cc1cc(N/C=C/C(=O)c2cccs2)ccc1F	APP 5'UTR act 178, NF-kB neuron act 7.6
NNc1nc(-c2ccccc2Cl)nc2sc3c(c12)CCCC3	NF-kB neuron act 3.3
CCc1ccc(NC(=O)c2noc3c2CCc2ccccc2-3)cc1	none
O=C(CCl)N1CCN2C(=O)c3ccccc3C12c1ccc(Cl)cc1 (stereo unspecified)	none
CCN1/C(=C\C=C(C(C)=O)C(C)=O)Sc2ccccc21	none
O=C1OC(c2ccco2)=N/C1=C\c1ccc(-c2cccc(C(F)(F)F)c2)o1	none
CCCCN1C=CC(=C2C(=O)c3ccccc3C2=O)C=C1	STAT1 inh 94.5, STAT3 inh 112.2
COc1cc(C(=O)NCc2ccc(-c3nc4ccccc4s3)cc2)cc(OC)c1OC	STAT1 activator 141.2
CC(=O)N(/N=C1\Sc2ccccc2C1=O)c1cccc(C)c1	APP 5'UTR act 136, NF-kB neuron act 7.1
Cc1ccc(CSc2nnc(-c3ccco3)o2)cc1	NF-kB neuron act 3.9
C=CCn1c(SCC(=O)Nc2ccc3c(c2)OCO3)nnc1-c1ccccc1	none
Nc1nc(N2CCN(C(=O)c3ccco3)CC2)nc2ccccc12	none
O=C(/C=C/c1cccs1)Nc1ccncc1	none
CCOc1ccc(S(=O)(=O)N(C)c2ccc(OCC(=O)Nc3nccs3)cc2)cc1	none
Fc1ccc(Nc2nc(-c3ccncc3)cs2)cc1	STAT1 activator 143.9
COc1ccc(/C=N/NC(=O)c2[nH]c3ccc(Br)cc3c2-c2ccccc2)cc1	STAT3 act 152
CC(C)C(NC(=O)C1CCCCC1)C(=O)Nc1ccc2c(c1)OCCO2 (stereo unspecified)	STAT1 activator 132
Clc1ccsc1-c1csc(-c2cccnc2)n1	STAT1 activator 129
Cn1cc([N+](=O)[O-])c(C(=O)Nc2ccc(C3CCCCC3)cc2)n1	NF-kB neuron act 3.74
O=C(Cc1ccccc1)Nc1ccc2c(c1)CCC2	STAT1 activator 132.9
O=C(Cc1ccccc1)Nc1ccc(NC(=O)c2ccco2)nc1	STAT1 activator 136.0
Cc1ccc(Cn2ncc3c(N4CCN(C)CC4)ncnc32)cc1	none
C=CCSC(=C(C#N)C#N)c1cc2c([nH]1)CCCC2	NF-kB neuron act 7.3
COc1ccccc1Nc1nc(N)nc(CSC(=S)N2CCCCC2C)n1 (stereo unspecified)	none
O=C(/C=C/c1ccco1)N1CCc2ccccc21	APP 5'UTR act 249.7, NF-kB neuron act 7.7
O=C(Nc1nc(-c2ccccn2)cs1)c1ccco1	none
CNC(=O)CSc1ncnc2c1cnn2-c1ccccc1	none
CCOC(=O)c1c(NC(=O)CSC(=S)N2CCOCC2)sc(C)c1C	none
O=C(Nc1ccon1)c1cc2c(s1)CCCCCC2	STAT1 activator 141
COc1ccc2cc(/C(C)=N/NC(=O)C3CC3)ccc2c1	STAT1 activator 147
CSc1ccc(/C=N/NC(=O)CNc2cccc3ccccc23)cc1	none
C/C(CC(=O)Nc1ccc(F)cc1)=N\NC(=O)c1ccccn1	none
Cc1cc(/C=N/NC(=O)c2ccncc2)c(C)n1-c1ccccc1	none
CCn1cc(-c2cc(C(=O)O)c3ccccc3n2)c(C)n1	none
CC(C)NS(=O)(=O)c1ccc(CCC(=O)N2CCC(C(N)=O)CC2)cc1	none
COCCn1c(C)cc(C(=O)CSc2nc3ccccc3s2)c1C	APP 5'UTR act 204
C/C(O)=c1/cnc2nc3ccccc3n2c1=O	none
O=[N+]([O-])c1cc(Cl)ccc1-c1nc(-c2ccccc2)no1	STAT1 activator 187.9, NF-kB neuron act 13.3
CNc1ncc(C(=O)c2ccc(Cl)c(Cl)c2)s1	NF-kB neuron act 4.32
CCN(CC)c1ccc(/C=N/NC(=O)c2ccc(Br)o2)cc1	STAT1 activator 138, NF-kB neuron act 4.3
CCn1c(NC(C)=O)nc2ccccc21	none
COc1ccc(C(=O)Oc2ccc(F)cc2C(=O)/C=C/c2ccc(OC)c(OC)c2)cc1	none
Cc1ccc(NC2(c3nnnn3-c3c(C)cccc3C)CCCCC2)cc1	none
CN(C)c1ccc(/C=N/NC(=O)c2ccnn2C)cc1	NF-kB neuron act 4.36
O=C(NC(=S)NCc1cccnc1)c1cc2ccccc2o1	none
CC(C)Nc1ncnc2c1cnn2-c1ccccc1	STAT1 activator 135.6, NF-kB neuron act 4.04
CC1Cc2cc(/C(O)=C3/C(=O)C(=O)N(CCCn4ccnc4)C3c3ccco3)ccc2O1 (stereo unspecified)	STAT1 activator 131.8
Cc1cccc(-c2noc(-c3ccoc3C)n2)c1	STAT1 activator 150
Cc1ccc2cc(C)c3nnc(SCC(=O)c4cccs4)n3c2c1C	none
